# Screens as filed in PubChem BioAssay.
# HCT116 bCat-KO: primary screen for growth suppressors in beta-catenin knockout HCT116 cells (colon tumor, human); HCT116 beta-catenin knockout viability, CellTiter-Glo, 60 h; stronger effect = lower value; viability, % at 10 µM; 140,000 tested, 1.5% active; AID 818, 2007;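 active = viability at or under a set limit, the compound median less 4 SD, cut at about 6% in these data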
# TNAP act hiacc: TNAP activators at high phosphate acceptor level, primary screen, biochemical, luminescence, uHTS | purified TNAP, CDP-star luminescence, 1 M DEA, 30 min; stronger effect = higher value; 0 = EDTA background, 1 = DMSO-only activity | AID 1136, 2008 | Alkaline phosphatase, tissue-nonspecific isozyme (Homo sapiens), P05186 | 200,000 tested, under 10 active | activation factor at 20 µM;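 active = activation factor at least 2 at 20 µM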
# Target sequence (P05186 whole entry, looked up): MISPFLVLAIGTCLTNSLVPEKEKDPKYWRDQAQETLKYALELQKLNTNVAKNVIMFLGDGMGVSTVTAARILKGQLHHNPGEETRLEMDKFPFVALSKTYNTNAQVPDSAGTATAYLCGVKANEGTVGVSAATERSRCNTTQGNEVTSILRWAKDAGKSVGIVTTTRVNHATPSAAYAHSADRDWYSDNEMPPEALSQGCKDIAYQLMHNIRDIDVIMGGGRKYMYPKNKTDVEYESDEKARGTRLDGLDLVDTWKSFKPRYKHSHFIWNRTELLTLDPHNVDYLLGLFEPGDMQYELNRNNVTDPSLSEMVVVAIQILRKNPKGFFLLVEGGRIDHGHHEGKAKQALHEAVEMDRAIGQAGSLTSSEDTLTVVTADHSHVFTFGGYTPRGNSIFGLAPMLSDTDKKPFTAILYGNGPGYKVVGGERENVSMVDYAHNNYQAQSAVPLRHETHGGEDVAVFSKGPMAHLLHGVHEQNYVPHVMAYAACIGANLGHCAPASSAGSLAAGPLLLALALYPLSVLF
#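 Control set: EDTA negative control, DMSO positive control / Assay system: human TNAP / Quantity: TNAP 1/800 final / Evaluation: TNAP activation factor scaled between EDTA and DMSO control wells / Measured by: luminescent substrate turnover signal / Compound dosing: one dose, 20 µM / Times: 30 min enzyme reaction at room temperature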
# HCT116 PTEN-null: growth suppression of PTEN-null HCT116, primary screen, cell-based, CellTiter-Glo. HCT116 PTEN-null viability, 60 h; stronger effect = lower value. viability, % at 10 µM. 140,000 tested, 1.2% active;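 active = viability at or below a set limit, 4 SD under the median of all tested compounds, cut at about 3.7% in these data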;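 also: PTEN knockout HCT116 line with beta catenin targeted HCT116 as companion control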
# TNAP inh noacc: human TNAP enzyme inhibitors, primary screen, biochemical, luminescent, no phosphate acceptor, uHTS | Alkaline phosphatase, tissue-nonspecific isozyme (Homo sapiens), P05186 | purified TNAP, CDP-star luminescence, 30 min | inhibition, % at 20 µM | 200,000 tested, 0.26% active;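 active = tissue-nonspecific alkaline phosphatase inhibition above about 50% at 20 µM in the single-dose screen, limit read from the data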
# L major viab: Leishmania major promastigote growth inhibition, primary screen. AID 1063, 2008. 200,000 tested, 9% active. inhibition, % at 10 µM. Leishmania major promastigotes, resazurin fluorescence viability; in the data active = inhibition above about 50%;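 also: promastigotes grown with compound for 44 hours at 28 °C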
# TNAP inh hiacc: human TNAP enzyme inhibitors, primary screen, biochemical, luminescent, high phosphate acceptor level, uHTS; Alkaline phosphatase, tissue-nonspecific isozyme (Homo sapiens), P05186; purified TNAP, CDP-star luminescence, 1 M DEA; inhibition, % at 20 µM; 200,000 tested, 0.03% active; AID 1135, 2008;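 active = over 50% inhibition of tissue-nonspecific alkaline phosphatase at 20 µM in the single-dose screen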
# Numbers stand for hits; . = inactive; / = no result shown. Sampled rows, rich in hits. Any-hit rate of the full collection: about 9.6%.
SMILES,HCT116 bCat-KO,TNAP act hiacc,HCT116 PTEN-null,TNAP inh noacc,L major viab,TNAP inh hiacc
O=C(CSc1nc2ccccc2s1)N1CCCCC1,.,.,.,.,.,.
O=C1C2C(c3ccccc3)=NN(c3ccccc3)C2C(=O)N1c1ccccc1 (centres undefined),.,.,.,.,59,.
Cc1ccc(N2C(=O)C3C4C=CC(CNC(=S)N5CCN(c6ccccn6)CC5)(O4)C3C2=O)cc1 (centres undefined),/,.,/,.,.,.
CSc1cccc(NC(=O)Cc2ccccc2[N+](=O)[O-])c1,/,.,/,.,.,.
COc1ccccc1NS(=O)(=O)c1cccc(C(=O)OCc2nc3ccccc3s2)c1,.,.,.,.,90,.
COc1cc(/C=C/C(=O)CC(=O)/C=C/c2ccc(O)c(OC)c2)ccc1O,.,.,.,.,.,53
CN1CCC(=NNC(=O)c2cn(-c3ccccc3)nc2-c2ccccc2)CC1,.,.,.,.,.,.
COCCOc1cc(-n2cccc2)c(Cl)cc1Cl,/,.,/,.,.,.
COC(=O)c1sccc1NC(=O)CSc1nnnn1-c1ccccc1C,.,.,.,.,.,.
CC(=O)Oc1ccccc1N(C(C)=O)S(=O)(=O)c1ccc(C)cc1,/,.,/,.,.,.
CCOC(=O)c1c(-c2ccc(OC)cc2)csc1NC(=O)CCN1C(=O)c2ccccc2C1=O,.,.,.,.,.,.
CCOc1cc(/C=N/Nc2nc(-c3cccc(S(=O)(=O)N4CCCC4)c3)cs2)ccc1O,.,.,.,.,93,.
CCOc1cc(C(=O)NCCCn2ccnc2)cc(OCC)c1OCC,.,.,.,.,54,.
CSc1ccccc1NC(=O)c1cccs1,.,.,.,.,.,.
CN(c1ccccc1)S(=O)(=O)c1cccc(NC(=O)CSc2nnc(N)s2)c1,.,.,.,.,78,.
Cc1cccc(OCC(=O)NNc2c3ccccc3nc3ccccc23)c1,.,.,.,.,.,.
COc1cccc(C(=O)NCCCn2ccnc2)c1,/,.,/,.,.,.
CCN(CC)CC(=O)c1ccc(-c2ccccc2)cc1,.,.,.,.,.,.
COC(=O)Cn1cc(/C=C(/C#N)C(=O)N2CCOCC2)c2ccccc21,/,.,/,.,.,.
CCN1CCCC1CNC(=O)c1ccc(Sc2ccccc2Cl)c([N+](=O)[O-])c1 (centres undefined),/,.,/,.,100,.
CC[C@H](C)[C@@H](NC(=O)O[C@@H]1C(=O)c2cc(OC)ccc2O[C@H]1c1ccc(OC)c(Br)c1)C(=O)OC,.,.,.,.,.,.
Cc1noc(C)c1COc1cccc(C(=O)NCc2cccc(Cl)c2)c1,.,.,.,.,73,.
Cc1cccc(C(=O)N2CCC(Cc3ccccc3)CC2)c1[N+](=O)[O-],.,.,.,.,53,.
CSc1ccc(S(=O)(=O)N(CC(=O)NN=C2CCN(C)CC2)c2ccc(C)cc2)cc1,/,.,/,.,.,.
Cc1ccc(S(=O)(=O)NC(=O)c2ccc(Br)o2)cc1,.,.,.,.,.,.
SMILES,HCT116 bCat-KO,TNAP act hiacc,HCT116 PTEN-null,TNAP inh noacc,L major viab,TNAP inh hiacc
O=C(NCC1CCCO1)C1CC1(c1ccccc1)c1ccccc1 (centres undefined),.,.,.,.,.,.
O=C(CCl)Nc1cn(-c2ccccc2)nc1-c1ccccc1,/,.,/,.,99,.
CCn1c2ccccc2c2cc(NC(=O)COC(=O)c3cccc(S(=O)(=O)NC)c3)ccc21,.,.,.,.,66,.
COc1ccc(-c2cc(C(=O)NCCCn3ccnc3)no2)cc1OC,.,.,.,.,61,.
CC(C)Cc1cc(C(=O)N2CCC(N3CCC(C(=O)N4CCCC4)CC3)CC2)n[nH]1,/,.,/,87,.,.
Clc1ccc2c(N/N=C/c3ccc(Br)cc3)ccnc2c1,1.5,.,1.3,.,100,.
COc1ccccc1NS(=O)(=O)c1cccc(NC(=O)Nc2ccc(Cl)cc2)c1,/,.,/,.,97,.
CCc1ccc(N2CC(C(=O)Nc3cc(C)on3)CC2=O)cc1 (centres undefined),/,.,/,.,.,.
COc1ccc2nc(NC(=O)CSc3nc(C)cc(C)n3)sc2c1,.,.,.,.,51,.
CCOc1ccc(-c2nc(C#N)c(NCC3CCCO3)o2)cc1 (centres undefined),.,.,.,.,.,.
COc1ccccc1/C=C/C(=O)c1c2c(c(C)[nH]c1=O)CCCC2,5.4,.,3.2,.,77,.
c1ccc(Nc2c3c(nc4ncnn24)CCC3)cc1,.,.,.,.,.,.
O=C(c1c[nH]c2ccccc12)C(O)C(c1ccccc1)N1CCOCC1 (centres undefined),.,.,.,.,.,.
COc1cc([N+](=O)[O-])cc2sc(NC(=O)C(C)(C)C)nc12,/,.,/,.,.,.
O=C(N1CCN(c2cccc(Cl)c2)CC1)C1(c2cccs2)CCOCC1,.,.,.,.,.,.
Nc1ccc(-c2ccc(C(=O)O)s2)cn1,/,.,/,.,.,.
Cc1[nH]c2ccc(F)cc2c1CCN(Cc1ccco1)C(=S)NC(C)(C)C,/,.,/,.,.,.
CCN(c1ccccc1)S(=O)(=O)c1ccc(C(=O)NCC(c2cccs2)N(C)C)cc1 (centres undefined),/,.,/,.,90,.
Cc1cc(C(=O)COC(=O)c2ccc[nH]c2=O)c(C)n1-c1ccc(F)cc1,.,.,.,.,69.5,.
CCN(CC)CCCNC(=O)CSc1c2c(nc3cc(Cl)ccc13)CCCC2,/,.,/,.,100,.
CN=C1SC(C(=O)Nc2ccccc2Cl)CC(=O)N1c1ccc(OC(F)(F)Cl)cc1 (centres undefined),/,.,/,.,.,.
O=C(/C(C=Nc1cc2c(oc1=O)CCCC2=O)=C(\O)c1ccccc1)c1ccccc1,/,.,/,.,.,.
CCNC1=C(Cl)C(=O)c2ccccc2C1=O,.,.,.,.,.,.
O=C(CN(C(=O)Cn1nnc(-c2cccs2)n1)c1ccc2c(c1)OCCO2)NCc1ccccc1,.,.,.,.,95,.
O=S(=O)(c1ccccc1)c1nc(NC2CC2)sc1Cl,/,.,/,.,.,.
Cc1c(Br)c(C(F)(F)F)nn1CC(=O)NCCCn1ccnc1,/,.,/,.,.,.
COc1ccc(N2C(=O)C3C4c5ccccc5C(C=Nc5ccc(C)cc5C)(c5ccccc54)C3C2=O)cc1 (centres undefined),/,/,/,/,.,/
